According to ChEMBL document CHEMBL5303300, “EUbOPEN Chemogenomics Library - Multiplex” (2023):
Values joined by “and” are separate entries in the source; they are usually repeats but may differ in a detail not shown here. Identical values can stand only once.

Key:
HEK-293T = assay: Multiplex assay against HEK293T; format: toxicity, cell-based; settings: human, number of replicates 2
Outline: (§1)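 Phenotypes for tubulin, mitochondrial mass and membrane permeability are expressed as per cents of healthy-nucleus cells. Cells were stained live at seeding with Hoechst33342, BioTracker Green Microtubule Cytoskeleton Dye, MitoTracker Red and Annexin V Alexa Fluor 680, then imaged after compound addition on a CQ1 microscope at 37°C and 5% CO2. Machine-learning gating in CellPathfinder separated Hoechst high-intensity objects from normal cells, divided normal cells by nuclear state (healthy, pyknosed, fragmented) and divided pyknosed cells into mitotic or apoptotic.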

U2OS = assay: Multiplex assay against U2OS; format: toxicity, cell-based; settings: human, number of replicates 2; outline: as §1
[1] = 24 h, 1 µM, compound concentration 1 uM
[2] = 24 h, 10 µM, compound concentration 10 uM
[3] = 48 h, 1 µM, compound concentration 1 uM
[4] = 48 h, 10 µM, compound concentration 10 uM
[5] = 12 h, 1 µM, compound concentration 1 uM
[6] = 12 h, 10 µM, compound concentration 10 uM

SMILES: Br.Cc1cccc(C2CN(C)CCc3c2cc(O)c(O)c3Cl)c1 (stereo not drawn)
- Population Mitochondria Different-Phenotype (%) (HEK-293T; [1]): 3% and 5%
- Population Mitotic Cells (%) (HEK-293T; [1]): 63% and 68%
- Population Normal (%) (HEK-293T; [1]): 92% and 91%
- Population Pyknosed Nuclei (%) (HEK-293T; [1]): 4% and 5%
- Population Tubulin-Different-Phenotype (%) (HEK-293T; [1]): 28% and 35%
- Total Cell Count (HEK-293T; [1]): 1088 and 1072
- Population Apoptotic (%) (HEK-293T; [2]): 26% and 51%
- Population Fragmented Nuclei (%) (HEK-293T; [2]): 7% and 5%
- Population Healthy Nuclei (%) (HEK-293T; [2]): 87% and 89%
- Population Hoechst High Intensity Objects (%) (HEK-293T; [2]): 7%
- Population Membrane Permeable-Phenotype (%) (HEK-293T; [2]): 2% and 3%
- Population Mitochondria Different-Phenotype (%) (HEK-293T; [2]): 11% and 10%
- Population Mitotic Cells (%) (HEK-293T; [2]): 73% and 48%
- Population Normal (%) (HEK-293T; [2]): 92%
- Population Pyknosed Nuclei (%) (HEK-293T; [2]): 4% and 5%
- Population Tubulin-Different-Phenotype (%) (HEK-293T; [2]): 53% and 49%
- Total Cell Count (HEK-293T; [2]): 768 and 746
- Population Apoptotic (%) (HEK-293T; [3]): 7% and 15%
- Population Fragmented Nuclei (%) (HEK-293T; [3]): 16% and 12%
- Population Healthy Nuclei (%) (HEK-293T; [3]): 80% and 84%
- Population Hoechst High Intensity Objects (%) (HEK-293T; [3]): 12% and 10%
- Population Membrane Permeable-Phenotype (%) (HEK-293T; [3]): 6% and 4%
- Population Mitochondria Different-Phenotype (%) (HEK-293T; [3]): 0% and 1%
- Population Mitotic Cells (%) (HEK-293T; [3]): 92% and 84%
- Population Normal (%) (HEK-293T; [3]): 87% and 89%
- Population Pyknosed Nuclei (%) (HEK-293T; [3]): 2% and 3%
- Population Tubulin-Different-Phenotype (%) (HEK-293T; [3]): 15% and 19%
- Total Cell Count (HEK-293T; [3]): 2930 and 2368
- Population Apoptotic (%) (HEK-293T; [4]): 10% and 21%
- Population Fragmented Nuclei (%) (HEK-293T; [4]): 12%
- Population Healthy Nuclei (%) (HEK-293T; [4]): 84%
- Population Hoechst High Intensity Objects (%) (HEK-293T; [4]): 11%
- Population Membrane Permeable-Phenotype (%) (HEK-293T; [4]): 9% and 6%
- Population Mitochondria Different-Phenotype (%) (HEK-293T; [4]): 0% and 1%
- Population Mitotic Cells (%) (HEK-293T; [4]): 89% and 78%
- Population Normal (%) (HEK-293T; [4]): 88%
- Population Pyknosed Nuclei (%) (HEK-293T; [4]): 2%
- Population Tubulin-Different-Phenotype (%) (HEK-293T; [4]): 22% and 26%
- Total Cell Count (HEK-293T; [4]): 1797 and 1636
- Population Apoptotic (%) (U2OS; [5]): 80% and 65%
- Population Healthy Nuclei (%) (U2OS; [5]): 61% and 87%
- Population Hoechst High Intensity Objects (%) (U2OS; [5]): 0%
- Population Membrane Permeable-Phenotype (%) (U2OS; [5]): 0%
- Population Mitochondria Different-Phenotype (%) (U2OS; [5]): 0%
- Population Mitotic Cells (%) (U2OS; [5]): 20% and 35%
- Population Normal (%) (U2OS; [5]): 100%
- Population Pyknosed Nuclei (%) (U2OS; [5]): 10% and 7%
- Population Tubulin-Different-Phenotype (%) (U2OS; [5]): 51% and 83%
- Population Fragmented Nuclei (%) (U2OS; [6]): 4% and 14%
- Population Healthy Nuclei (%) (U2OS; [6]): 88% and 80%
- Population Hoechst High Intensity Objects (%) (U2OS; [6]): 0%
- Population Membrane Permeable-Phenotype (%) (U2OS; [6]): 1% and 0%
- Population Mitochondria Different-Phenotype (%) (U2OS; [6]): 1% and 0%
- Population Mitotic Cells (%) (U2OS; [6]): 41% and 100%
- Population Normal (%) (U2OS; [6]): 100%
- Population Pyknosed Nuclei (%) (U2OS; [6]): 7% and 4%
- Population Tubulin-Different-Phenotype (%) (U2OS; [6]): 88% and 35%
- Population Apoptotic (%) (U2OS; [1]): 56% and 50%
- Population Healthy Nuclei (%) (U2OS; [1]): 91% and 73%
- Population Hoechst High Intensity Objects (%) (U2OS; [1]): 0%
- Population Membrane Permeable-Phenotype (%) (U2OS; [1]): 0% and 3%
- Population Mitochondria Different-Phenotype (%) (U2OS; [1]): 0%
- Population Mitotic Cells (%) (U2OS; [1]): 43% and 50%
- Population Normal (%) (U2OS; [1]): 100%
- Population Pyknosed Nuclei (%) (U2OS; [1]): 6% and 13%
- Population Tubulin-Different-Phenotype (%) (U2OS; [1]): 85% and 48%
- Population Apoptotic (%) (U2OS; [2]): 58% and 50%
- Population Healthy Nuclei (%) (U2OS; [2]): 89% and 62%
- Population Hoechst High Intensity Objects (%) (U2OS; [2]): 0%
- Population Membrane Permeable-Phenotype (%) (U2OS; [2]): 0% and 10%
- Population Mitochondria Different-Phenotype (%) (U2OS; [2]): 1% and 0%
- Population Mitotic Cells (%) (U2OS; [2]): 41% and 50%
- Population Normal (%) (U2OS; [2]): 100%
- Population Pyknosed Nuclei (%) (U2OS; [2]): 8% and 12%
- Population Tubulin-Different-Phenotype (%) (U2OS; [2]): 83% and 40%
- Population Apoptotic (%) (U2OS; [3]): 42% and 46%
- Population Healthy Nuclei (%) (U2OS; [3]): 72% and 90%
- Population Hoechst High Intensity Objects (%) (U2OS; [3]): 0%
- Population Membrane Permeable-Phenotype (%) (U2OS; [3]): 2% and 0%
- Population Mitochondria Different-Phenotype (%) (U2OS; [3]): 0%
- Population Mitotic Cells (%) (U2OS; [3]): 57% and 53%
- Population Normal (%) (U2OS; [3]): 100%
- Population Pyknosed Nuclei (%) (U2OS; [3]): 11% and 5%
- Population Tubulin-Different-Phenotype (%) (U2OS; [3]): 60% and 91%
- Population Apoptotic (%) (U2OS; [4]): 50% and 67%
- Population Healthy Nuclei (%) (U2OS; [4]): 73% and 91%
- Population Hoechst High Intensity Objects (%) (U2OS; [4]): 0%
- Population Membrane Permeable-Phenotype (%) (U2OS; [4]): 4% and 0%
- Population Mitochondria Different-Phenotype (%) (U2OS; [4]): 4% and 0%
- Population Mitotic Cells (%) (U2OS; [4]): 50% and 32%
- Population Normal (%) (U2OS; [4]): 100%
- Population Pyknosed Nuclei (%) (U2OS; [4]): 13% and 6%
- Population Tubulin-Different-Phenotype (%) (U2OS; [4]): 63% and 88%
